PostGolgi yeast – growth inhibition of a yeast mutant, post-Golgi transport screen; post-Golgi transport phenotypic cell assay; inhibition, % at 10 µM; hit rate 0.9% among 98,000;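 note: yeast cells grown in 1536-well plates; yeast grown about 18 h at 30C before absorbance read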
Yeast lifespan up – extends the lifespan of yeast. S. cerevisiae growth with nicotinamide, OD615; deaD strain in restrictive glucose medium. inhibition of the nicotinamide effect, % at 10 µM. hit rate 0.68% among 130,000;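 active = inhibition above a set limit, placed 3 SD over the median of all compounds, cut at about 26% in these data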
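Material: Modified budding yeast, DeaD strain | Medium: Restrictive glucose medium | Probe or stimulus: 1.5 mM nicotinamide | Dosing: Single dose 10 µM compound, 0.25% DMSO | Times: 48 h at 30 °C | Technique: OD615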
Yeast growth inh – yeast BB579 growth reduction in restrictive medium | S. cerevisiae BB579 growth, OD615, 48 h | inhibition, % at 10 µM | hit rate 0.51% among 140,000 | AID 804;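 active = inhibition above a set limit, 3 SD over the mean compound inhibition, cut at about 44% in these data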
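Detection: OD615 turbidity measurement; Material: Saccharomyces cerevisiae DeaD strain BB579, replicative lifespan model yeast; Timing: 48 h exposure, 30 °C; Doses: single 10 µM dose; Medium: CSMM-D restrictive synthetic medium containing dextrose (glucose); Controls: amphotericin B at 10 µg/mL as positive control.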
PostGolgi ctrl – yeast control strain growth, post-Golgi counter-screen; hit rate 5% among 98,000; AID 738; inhibition, % at 10 µM; efflux-deficient yeast background strain, growth absorbance A615, 16 h
Each line names hits and unclear results; the compound was inactive in the other large screens. The sample as a whole holds a higher share of hits than the screen did. Cut-off read from the data, not from the text of the source, unless noted: active = inhibition above about 30%; inactive = the rest.

CCOC(=O)C1=C(C)N=C2SC(C)C(=O)N2C1c1ccc(OC(C)=O)c(OC)c1 (centres undefined)	PostGolgi ctrl 47
N#Cc1nc(COc2ccccc2Cl)oc1NCc1ccc(F)cc1	none
NC(=O)c1cc(-c2ccccc2)nc(N2CCCCCC2)n1	PostGolgi ctrl 37
C=CCOc1ccc(C(=O)NC2CCCCC2)cc1	none
CCOC(=O)N1CCN(S(=O)(=O)c2ccc(C)c(C)c2C)CC1	none
O=C(c1cc2ccccc2[nH]1)N1CCOCC1	none (no result: PostGolgi yeast, PostGolgi ctrl)
CC1CCC(C(C)C)C(OCC(O)CN2CCN(Cc3ccccc3)CC2)C1 (centres undefined)	PostGolgi yeast 103.5, PostGolgi ctrl 30.1
O=C(NCC(c1cccnc1)N1CCN(c2ccc(F)cc2)CC1)OCc1ccccc1 (centres undefined)	PostGolgi yeast 58.6
Cn1c(SCC(=O)NCC2CCCO2)nnc1-c1ccc(S(=O)(=O)N2CCCC2)cc1 (centres undefined)	none
O=C(O)CCSCCC(=O)O	PostGolgi yeast 33
Cc1cc(C)c(S(=O)(=O)c2ccccc2)c(OC(=O)c2c(Cl)cccc2Cl)n1	PostGolgi yeast 49
CCCn1c2ccccc2c2nnc(SCC(=O)OCC)nc21	PostGolgi ctrl 39.3
CCN(CC)S(=O)(=O)c1cccc(C(=O)NC(Cc2c[nH]c3ccccc23)c2nnc3n2CCC3)c1 (centres undefined)	none (no result: PostGolgi yeast, PostGolgi ctrl)
Cc1ccccc1NC(=O)C1CCCN(S(=O)(=O)c2cccc3cccnc23)C1 (centres undefined)	PostGolgi ctrl 31
O=C(Nc1nc(-c2cccs2)cs1)c1ccc(Cl)s1	PostGolgi yeast 32
N#Cc1nc(COc2ccccc2)oc1N1CCCCC1	none
O=C(NCc1ccc2c(c1)OCO2)c1cccc(S(=O)(=O)N2CCOCC2)c1	none
CCOC(=O)c1c(C)c(-c2ccccc2)n(CC(=O)NCCC(C)C)c1C	none
CCn1c2ccccc2c2nnc(SCc3ccc(C(=O)OC)o3)nc21	PostGolgi ctrl 42.1
COc1ccc(/C=N/NC(=O)c2cccc([N+](=O)[O-])c2)cc1OC(=O)c1ccccc1	PostGolgi ctrl 32.5
CCC(C)[C@H](NC(=O)Nc1cccc(Br)c1)C(=O)OC (some centres undefined)	none (no result: PostGolgi yeast, PostGolgi ctrl)
CCc1nnc(NC(=O)[C@@H](NC(=O)c2cccc(S(=O)(=O)N(CC)CC)c2)C(C)C)s1	none
CC1=NNC(=O)/C1=C\c1cn(-c2ccccc2)nc1-c1ccc(Cl)cc1	PostGolgi yeast 108.6, PostGolgi ctrl 98.0
CC(C)n1c(SCC(=O)N2c3ccccc3Sc3ccccc32)nc2c1c(=O)n(C)c(=O)n2C	PostGolgi ctrl 38.5
COc1ccc(C(=O)/C=C2/c3ccccc3CC(C)(C)N2C)cc1OC	none (no result: PostGolgi yeast, PostGolgi ctrl)
Oc1ccc(N2CCN(C(c3cccnc3)c3nnnn3Cc3ccccc3)CC2)cc1 (centres undefined)	none
CCn1c2ccccc2c2cc(/C=N/NC(=O)c3cccc(C)c3)ccc21	PostGolgi ctrl 34.1
Cc1cc(N2CCN(C(=O)c3ccco3)CC2)n2nc(C)c(-c3ccccc3)c2n1	PostGolgi yeast 31, PostGolgi ctrl 98
COc1ccc(C(c2nnnn2Cc2ccccc2)N2CCN(c3nc4ccccc4s3)CC2)cc1 (centres undefined)	none
Oc1ccccc1N=Cc1sc2ccccc2c1Cl	none (no result: PostGolgi yeast, PostGolgi ctrl)
Cc1ccc(S(=O)(=O)NC2=C(N3CCN(c4ccccc4F)CC3)C(=O)c3ccccc3C2=O)cc1	none
CCn1cc(SCC(=O)NCc2ccc3c(c2)OCO3)c2ccccc21	PostGolgi ctrl 35.9
COc1ccccc1Nc1nc(-c2cccs2)cs1	PostGolgi ctrl 52
Nc1ccccc1C(=O)N/N=C1\C2CN3CCN(C2)CC1(c1ccccc1)C3	none (no result: PostGolgi yeast, PostGolgi ctrl)
Cc1cc(NC(=O)CSc2nc(C3CCCCC3)nc3ccccc23)no1	none
CCCSc1nc2c(cnn2-c2ccc(C)cc2)c(=O)[nH]1	none
Cc1ccc(NC(=O)c2ccccc2N(C)S(=O)(=O)c2ccccc2)c(C)c1	none (no result: PostGolgi yeast, PostGolgi ctrl)
N#Cc1c(NC(=O)c2ccc(Cn3cc(Br)cn3)o2)sc2c1CCCCC2	PostGolgi ctrl 35.0
CCC(C)(C)n1nnnc1C(c1ccc2ncccc2c1)N1CCN(c2nc3ccccc3s2)CC1 (centres undefined)	PostGolgi ctrl 34
CC1(C)C2CC=C(/C=N/NC(=O)c3ccccc3Br)C1C2 (centres undefined)	none (no result: PostGolgi yeast, PostGolgi ctrl)
CN1CCN(CCCC(=O)c2ccc(C3CCCC3)cc2)CC1	none (no result: PostGolgi yeast, PostGolgi ctrl)
O=c1c(-c2ccc(Cl)cc2)[n+]([O-])c2ccccc2n1OCc1ccccn1	Yeast lifespan up 45.3
Cc1ccc(/C(O)=C2/C(=O)C(=O)N(CCN3CCOCC3)C2c2ccccn2)cc1 (centres undefined)	none
CCOC(=O)c1c(C)nc2c(c1-c1cc(OC)ccc1OC)C(=O)c1ccccc1-2	none
COc1ccccc1NC(=O)N(Cc1ccco1)Cc1cc2ccc(C)c(C)c2[nH]c1=O	PostGolgi ctrl 41
Cc1ccc2[nH]c3c(c2c1)CN(C(=O)CN1c2ccc(F)cc2CCC1C)CC3 (centres undefined)	PostGolgi ctrl 31.7
COc1ccc(/C=N/NC(=O)c2nc(-c3ccccc3)cc(-c3ccccc3)n2)cc1	PostGolgi ctrl 31.2
CC(=O)Nc1ccc(NC(=O)c2cccc(C(=O)OC(C)C)n2)cc1	none
CC1(C)CC(=O)c2sc(NC(=O)Cc3cccs3)nc2C1	none (no result: PostGolgi yeast, Yeast lifespan up, PostGolgi ctrl)
Clc1ccc(-c2n[nH]c3c2CCC3)c(Cl)c1	PostGolgi yeast 107.0, PostGolgi ctrl 47.4
Cn1c(C(=O)N2CCN(C(=O)c3ccco3)CC2)cc2c(=O)n(C)c3ccccc3c21	PostGolgi ctrl 35
CC1CCCC(NC(=O)C2CCN(S(=O)(=O)N3CCCCCC3)CC2)C1C (centres undefined)	none (no result: PostGolgi yeast, PostGolgi ctrl)
COc1cccc(Oc2cncnc2-c2ccc(OC)cc2O)c1	PostGolgi yeast 83.8, PostGolgi ctrl 56.5
O=C(c1cccc(F)c1)N1CCN(c2cc(N3CCCCC3)c(F)cc2[N+](=O)[O-])CC1	PostGolgi ctrl 52
N#Cc1sc2nc3c(cc2c1N)CCCC3	none (no result: PostGolgi yeast, PostGolgi ctrl)
O=C(c1cc(-c2ccccc2O)on1)N1CCc2ccccc2C1	PostGolgi ctrl 56.4
O=C1CCCC2=C1C(c1ccc(Cl)cc1)C1C(=O)c3ccccc3C1=N2 (centres undefined)	PostGolgi ctrl 43
Cc1[nH]n(-c2ccccc2)c(=O)c1C(c1cccc([N+](=O)[O-])c1O)c1c(C)[nH]n(-c2ccccc2)c1=O	none (no result: PostGolgi yeast, PostGolgi ctrl)
O=[N+]([O-])c1cc([N+](=O)[O-])c2cccnc2c1Oc1ccccc1O	none (no result: PostGolgi yeast, PostGolgi ctrl)
Cc1cc(C)c(S(=O)(=O)c2ccccc2)c(Cl)n1	none
Cc1nn2c(N3CCN(C(=O)c4ccco4)CC3)cc(C(C)(C)C)nc2c1-c1ccc(Cl)cc1	none
O=C(NCC(c1cccnc1)N1CCN(c2ccccc2)CC1)C1CCCCC1 (centres undefined)	PostGolgi yeast 45.6
O=[N+]([O-])c1ccc(O)c(-c2nc(-c3ccccc3)c(-c3cccs3)[nH]2)c1	PostGolgi ctrl 44.7
O=C(c1cccc(-c2nnc(-c3ccccc3)o2)c1)N1CCCCCC1	none
Cc1ccc(C(C)NC(=O)c2cc(C)oc2C)cc1 (centres undefined)	PostGolgi ctrl 33
Cc1nn(Cc2ccccc2Cl)c(C)c1NC(=O)c1ccn(C)n1	none (no result: PostGolgi yeast, PostGolgi ctrl)
O=C(COc1ccccc1)Nc1nnc(-c2ccc(Cl)s2)o1	none
O=C(NN1C(=O)c2ccc3c4c(ccc(c24)C1=O)CC3)c1ccc(Br)cc1	none
CN(C)/C=C(/C(=O)c1ccc(Cl)cc1Cl)S(=O)(=O)c1ccc(Cl)cc1	Yeast lifespan up 69.1
O=S(=O)(c1ccc(Br)s1)N1CCN(c2ccccn2)CC1	PostGolgi ctrl 51

Assay outcomes: PubChem BioAssay, SRMLSC
